For data set [1], the system named is SW1573. The data set can be described thus: Growth inhibition of human SW1573 cells by SRB assay. It is filed as functional. In outline: (§1)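 Cells kept in RPMI 1640 with 5% heat-inactivated FCS and 2 mM L-glutamine. Plated at 10 000 (HBL-100, SW1573), 15 000 (HeLa) or 20 000 (WiDr) cells/well. Drug added on day 1, in triplicate, over 1–100 µM with 0.25% DMSO final. Exposure 48 h. Cells TCA-fixed 60 min at 4 °C, then SRB-stained, OD 492 nm, background-corrected. GI50 reported.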

Data set [2] relates to WiDr. Nature of the data set: Growth inhibition of human WiDr cells by SRB assay. It is filed as functional. The essentials: as §1
Data set [3] deals with HeLa. The data set can be described thus: Growth inhibition of human HeLa cells by SRB assay. It is filed as functional. The essentials: as §1
Data set [4] relates to HBL-100. The data set can be described thus: Growth inhibition of human HBL100 cells by SRB assay. Format: functional. In outline: as §1
Data set [5] concerns HBL-100. The data set can be described thus: Cell cycle arrest in human HBL100 cells assessed as accumulation at G2/M phase after 24 hrs by flow cytometric analysis. Format: functional, cell-based. In outline:
(§2)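 Cells seeded at 2.5–5 × 10^5 per well and treated after 24 h at two concentrations per agent for a further 24 h. Harvested, then fixed in ice-cold 70% EtOH overnight. Treated with DNase-free RNase at 37 °C for 30 min and stained with PI. DNA content read by flow cytometry on 20 000 cells/sample. G0/G1, S and G2/M fractions gated.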

The test system of data set [6] is HeLa. The data set can be described thus: Cell cycle arrest in human HeLa cells assessed as accumulation at S phase after 24 hrs by flow cytometric analysis. It is filed as functional, cell-based. The essentials: as §2
Data set [7] is described as follows: Cytotoxicity against mouse erythrocytes assessed as lytic effect. Format: cell-based. The note with it: erythrocyte.
Data set [8] relates to HeLa. Nature of the data set: Induction of apoptosis in human HeLa cells assessed as caspase 3 cleavage at 3 uM after 24 hrs by immunoblot analysis. Format: functional, cell-based. In outline:
(§3)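 HeLa cells exposed to 3 µM for several time intervals. Lysed in Tris pH 8.0/NP-40 buffer with protease and phosphatase inhibitors, and debris pelleted. Proteins resolved by SDS-PAGE and blotted to PVDF. Probed for PARP-1, procaspase 3, cyclin A, cyclin E, MRE11, p-Chk2 and γ-H2AX, with α-tubulin as loading control. HRP secondaries with luminol/p-iodophenol detection.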

Data set [9] deals with SW1573. Nature of the data set: Cell cycle arrest in human SW1573 cells assessed as accumulation at G2/M phase after 24 hrs by flow cytometric analysis. It is filed as functional, cell-based. In outline: as §2
Data set [10] relates to HeLa. The data set can be described thus: Increase in cyclin A expression in human HeLa cells at 3 uM after 24 hrs by immunoblot analysis. It is filed as functional, cell-based. The essentials:
as §3

The subject of data set [11] is SW1573. Nature of the data set: Cell cycle arrest in human SW1573 cells assessed as accumulation at S phase after 24 hrs by flow cytometric analysis. It is filed as functional, cell-based. In outline:
as §2

The test system of data set [12] is HeLa. The data set can be described thus: Cell cycle arrest in human HeLa cells assessed as accumulation at G2/M phase after 24 hrs by flow cytometric analysis. Format: functional, cell-based. In outline: as §2
Data set [13] relates to HeLa. Nature of the data set: Induction of intracellular reactive oxygen species production in human HeLa cells at 3 uM after 3 hrs DCFH-DA staining-based flow cytometric analysis relative to control. Format: functional. In outline: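 HeLa cells seeded at 3 × 10^5 per well and treated 24 h later at 3 µM for 3 h. Co-incubated with 5 µM DCFH-DA for 1 h at 37 °C. DCF fluorescence read by flow cytometry on 10 000 cells/sample and compared with untreated cells. H2O2 (500 µM) served as positive control.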

Data set [14] concerns WiDr. Nature of the data set: Cell cycle arrest in human WiDr cells assessed as accumulation at G2/M phase after 24 hrs by flow cytometric analysis. Format: functional, cell-based. In outline: as §2
Data set [15] concerns HBL-100. The data set can be described thus: Cell cycle arrest in human HBL100 cells assessed as accumulation at S phase after 24 hrs by flow cytometric analysis. Format: functional, cell-based. The essentials:
as §2

Data set [16] has as its system HeLa. Nature of the data set: Induction of DNA damage in human HeLa cells assessed as increase in chk2 phosphorylation at 3 uM after 24 hrs by immunoblot analysis. Format: functional, cell-based. The essentials: as §3
The subject of data set [17] is HeLa. Nature of the data set: Induction of DNA damage in human HeLa cells assessed as increase in gamma-H2AX phosphorylation at 3 uM after 24 hrs by immunoblot analysis. It is filed as functional, cell-based. The essentials: as §3
The subject of data set [18] is HeLa. Nature of the data set: Induction of apoptosis in human HeLa cells assessed as PARP cleavage at 3 uM after 24 hrs by immunoblot analysis. Format: functional, cell-based. The essentials:
as §3

For data set [19], the system named is HeLa. The data set can be described thus: Increase in MRE11A expression in human HeLa cells at 3 uM after 24 hrs by immunoblot analysis. Format: functional, cell-based. In outline:
as §3

Data set [20] deals with DNA topoisomerase 2-alpha (Homo sapiens) (UniProt P11388). The data set can be described thus: Inhibition of human topoisomerase 2alpha-mediated kDNA decatenation.
Sequence of DNA topoisomerase 2-alpha (Homo sapiens) (P11388 whole entry): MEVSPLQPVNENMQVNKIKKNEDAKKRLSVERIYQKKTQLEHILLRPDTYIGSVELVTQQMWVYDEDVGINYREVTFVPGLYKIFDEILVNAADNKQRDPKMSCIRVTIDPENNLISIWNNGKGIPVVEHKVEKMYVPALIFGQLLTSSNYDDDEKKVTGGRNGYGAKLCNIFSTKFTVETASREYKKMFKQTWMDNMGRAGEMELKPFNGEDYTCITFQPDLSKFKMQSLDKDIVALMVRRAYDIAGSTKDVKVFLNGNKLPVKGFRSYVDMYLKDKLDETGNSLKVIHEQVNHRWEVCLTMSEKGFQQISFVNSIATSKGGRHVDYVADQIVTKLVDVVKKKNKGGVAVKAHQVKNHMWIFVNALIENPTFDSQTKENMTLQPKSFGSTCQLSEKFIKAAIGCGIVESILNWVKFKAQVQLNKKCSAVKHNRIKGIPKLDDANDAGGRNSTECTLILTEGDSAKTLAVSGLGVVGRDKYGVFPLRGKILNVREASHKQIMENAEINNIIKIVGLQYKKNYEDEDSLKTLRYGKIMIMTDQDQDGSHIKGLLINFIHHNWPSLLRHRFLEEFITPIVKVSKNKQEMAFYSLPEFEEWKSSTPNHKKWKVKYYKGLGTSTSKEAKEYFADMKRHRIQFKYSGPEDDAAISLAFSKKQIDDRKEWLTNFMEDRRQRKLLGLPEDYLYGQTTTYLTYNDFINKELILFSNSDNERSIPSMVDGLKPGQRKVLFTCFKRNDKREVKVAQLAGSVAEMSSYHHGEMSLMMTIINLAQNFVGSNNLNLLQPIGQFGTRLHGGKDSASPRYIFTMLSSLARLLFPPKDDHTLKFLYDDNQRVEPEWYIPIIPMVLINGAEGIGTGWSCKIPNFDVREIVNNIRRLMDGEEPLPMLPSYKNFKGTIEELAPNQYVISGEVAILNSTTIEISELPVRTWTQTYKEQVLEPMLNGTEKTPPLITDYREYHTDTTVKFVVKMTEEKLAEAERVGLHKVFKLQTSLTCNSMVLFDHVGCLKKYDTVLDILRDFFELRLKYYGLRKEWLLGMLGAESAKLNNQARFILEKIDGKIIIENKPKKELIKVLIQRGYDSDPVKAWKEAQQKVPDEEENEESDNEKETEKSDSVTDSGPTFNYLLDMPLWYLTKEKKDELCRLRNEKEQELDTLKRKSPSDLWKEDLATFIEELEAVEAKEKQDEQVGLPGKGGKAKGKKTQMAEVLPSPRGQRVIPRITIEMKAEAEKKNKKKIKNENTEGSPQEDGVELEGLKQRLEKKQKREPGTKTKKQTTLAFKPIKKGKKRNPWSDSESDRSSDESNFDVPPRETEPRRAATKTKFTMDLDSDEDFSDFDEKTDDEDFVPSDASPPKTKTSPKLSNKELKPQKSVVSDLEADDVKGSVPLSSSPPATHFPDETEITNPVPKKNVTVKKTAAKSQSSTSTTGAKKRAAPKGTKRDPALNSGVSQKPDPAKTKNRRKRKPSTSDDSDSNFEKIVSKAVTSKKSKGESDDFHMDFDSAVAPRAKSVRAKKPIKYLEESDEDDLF
Data set [21] relates to HeLa. Nature of the data set: Decrease in cyclin E expression in human HeLa cells at 3 uM after 24 hrs by immunoblot analysis. Format: functional, cell-based. In outline:
as §3

For data set [22], the system named is WiDr. The data set can be described thus: Cell cycle arrest in human WiDr cells assessed as accumulation at S phase after 24 hrs by flow cytometric analysis. It is filed as functional, cell-based. In outline: as §2

We go through 13 compounds from ChEMBL document CHEMBL2034819, “β-Lapachone analogs with enhanced antiproliferative activity” (Eur J Med Chem, 2012).

Molecules are shown by their SMILES. Calls of active or inactive are those of the source. The calls are words filed in the database; no cut-off is given here.

As for `CC1(C)CCC2=C(O1)C(=O)c1c(O)cccc1C2=O`, the GI50 was 19000 nM in the data set with SW1573 [1], 14000 nM in the data set on WiDr [2], 1800 nM in the data set with HeLa [3] and 3400 nM with HBL-100 [4].

As to `COc1cccc2c1C(=O)C1=C(OC(C)(C)CC1)C2=O`, the GI50 with SW1573 [1] was > 100000 nM; in the data set on WiDr [2], > 100000 nM; in the data set on HeLa [3], > 100000 nM; with HBL-100 [4] it was 28000 nM.

For `COc1ccc2c(c1)C(=O)C(=O)C1=C2OC(C)(C)CC1`, the GI50 stood at 450 nM with SW1573 [1], 27000 nM with WiDr [2], 1700 nM in the data set with HeLa [3] and 410 nM with HBL-100 [4].

Regarding `COc1ccc2c(c1)C(=O)C1=C(CCC(C)(C)O1)C2=O`, the GI50 in the data set on SW1573 [1] was determined as 27000 nM; with WiDr [2], 82000 nM; in the data set on HeLa [3], 40000 nM; with HBL-100 [4], 28000 nM.

Take `COc1cccc2c1C(=O)C(=O)C1=C2OC(C)(C)CC1`: the 50% growth inhibitory concentration (GI50) with SW1573 [1] came out at 1400 nM; in the data set on WiDr [2], 86000 nM; in the data set on HeLa [3] it was 5100 nM; in the data set with HBL-100 [4] it was 2700 nM.

Turning to `CC1(C)CCC2=C(O1)c1cccc(OC(=O)C(C)(C)C)c1C(=O)C2=O`, the GI50 in the data set with SW1573 [1] was found to be 230 nM; in the data set on WiDr [2] it was 2100 nM; in the data set with HeLa [3] it was 1600 nM; in the data set with HBL-100 [4] it was 180 nM.

For `COc1cccc2c1C1=C(CCC(C)(C)O1)C(=O)C2=O`, the GI50 with SW1573 [1] amounted to 460 nM; with WiDr [2] it was 2100 nM; in the data set with HeLa [3], 1800 nM; in the data set on HBL-100 [4] it was 690 nM.

For `CC1(C)CCC2=C(O1)c1cccc(O)c1C(=O)C2=O`, the Activity result is “Dose-dependent effect” with HBL-100 [5]; “Dose-dependent effect” with HeLa [6]; “Non-toxic” in [7]; “Dose-dependent effect” in the data set on SW1573 [9]; “Dose-dependent effect” in the data set on SW1573 [11]; “Dose-dependent effect” with HeLa [12]. Also, the Activity result in the data set on WiDr [14], with HBL-100 [15] and with WiDr [22] was “Dose-dependent effect” in each case. Moreover, the GI50 in the data set on SW1573 [1] amounted to 29 nM; in the data set with WiDr [2], 2000 nM; in the data set on HeLa [3] it was 210 nM; with HBL-100 [4], 36 nM. Moreover, the outcome in the data set with HeLa [8] and with HeLa [18] was inactive. Further, the outcome in the data set on HeLa [10], with HeLa [16], in the data set with HeLa [17], in the data set with HeLa [19] and with HeLa [21] was Active. Moreover, the “fold change (FC)” value in the data set with HeLa [13] is reported as 6. For the same compound, the inhibition result in data set [20] is “inactive”.

Regarding `COc1ccc2c(c1)C(=O)C(O)=C(CC=C(C)C)C2=O`, the GI50 in the data set with SW1573 [1] amounted to 17000 nM; in the data set on WiDr [2], 68000 nM; in the data set with HeLa [3], 18000 nM; in the data set on HBL-100 [4], 19000 nM.

In the case of `COc1cccc2c1C(=O)C(CC=C(C)C)=C(O)C2=O`, the GI50 was 26000 nM with SW1573 [1], > 100000 nM in the data set with WiDr [2], 30000 nM in the data set with HeLa [3] and 22000 nM in the data set on HBL-100 [4].

For the compound `CC1(C)CCC2=C(O1)c1ccc(O)cc1C(=O)C2=O`, the 50% growth inhibitory concentration (GI50) was 2300 nM in the data set with SW1573 [1], 21000 nM with WiDr [2], 2500 nM in the data set on HeLa [3] and 2300 nM in the data set with HBL-100 [4].

As for `CC1(C)CCC2=C(O1)c1ccccc1C(=O)C2=O` [LAPACHONE], the Activity result with HBL-100 [5], in the data set on HeLa [6], in the data set on SW1573 [9], in the data set with SW1573 [11], in the data set with HeLa [12] and in the data set with WiDr [14] was “Dose-dependent effect” in each case. The Activity result in the data set on HBL-100 [15] and in the data set with WiDr [22] was “Dose-dependent effect” each time. Moreover, the GI50 was 840 nM in the data set with SW1573 [1], 1000 nM with HeLa [3] and 380 nM with HBL-100 [4]. Further, the inhibition result in data set [20] is “inactive”.

With `CC1(C)CCC2=C(O1)c1c(O)cccc1C(=O)C2=O`, the Activity entry in the data set on HBL-100 [5], with HeLa [6], with SW1573 [9], with SW1573 [11], in the data set on HeLa [12] and with WiDr [14] was “Dose-dependent effect” each time. Besides, the Activity result in the data set with HBL-100 [15] and with WiDr [22] was “Dose-dependent effect” in each case. In addition, the GI50 in the data set on SW1573 [1] worked out at 360 nM; with WiDr [2], 1900 nM; with HeLa [3] it was 1100 nM; in the data set on HBL-100 [4] it was 620 nM. In data set [20], the inhibition result is “inactive”.
